This is a sample that favours compounds with a hit; in the whole collection about 1.3% have one here.
SIRT5 block – SIRT5 desuccinylase inhibitors, primary screen, biochemical, fluorescence imaging, single point, set 5; AID 652115, 2013; Purified SirT5, succinyl-peptide AMC, trypsin-coupled fluorescence; 330,000 compounds, 1.1% hits; NAD-dependent protein deacylase sirtuin-5, mitochondrial (Homo sapiens), Q9NXA8; inhibition, % at 15 µM; in the data active means inhibition above about 15%
ERp5 inh – inhibitors of ERp5-driven insulin aggregation, primary screen, biochemical, turbidity, absorbance 650 nm, single point; Protein disulfide-isomerase A6 (Homo sapiens), Q15084; 90 min; inhibition, % at 9.99 µM; 350,000 compounds, 0.05% hits;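 active means mean replicate inhibition above about 25%, with every replicate also reaching it, limit read from the data, passing the limit was not always enough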
PDI turbidity – inhibitors of human PDI, primary screen, biochemical, turbidity, single point, plate reader. AID 588391, 2011. 350,000 compounds, 0.052% hits. PDI insulin aggregation turbidity, A650, 90 min. Protein disulfide-isomerase (Homo sapiens), P07237. inhibition, % at 10 µM;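 active means mean inhibition across replicates of 30% or more, whatever share of single replicates reach that level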
MLL AF4-AF9 inh – inhibitors of AF4 peptide binding to AF9, primary screen, biochemical, AlphaScreen, biotin-AF4 peptide, FLAG-AF9, single point; Protein AF-9 (Homo sapiens), P42568; AID 651704, 2012; inhibition, % at 10 µM; 350,000 compounds, 0.47% hits;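 active means every replicate reaching a set inhibition limit, whatever the replicate mean, cut at about 25% in these data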
Target sequence (P42568 whole entry, looked up): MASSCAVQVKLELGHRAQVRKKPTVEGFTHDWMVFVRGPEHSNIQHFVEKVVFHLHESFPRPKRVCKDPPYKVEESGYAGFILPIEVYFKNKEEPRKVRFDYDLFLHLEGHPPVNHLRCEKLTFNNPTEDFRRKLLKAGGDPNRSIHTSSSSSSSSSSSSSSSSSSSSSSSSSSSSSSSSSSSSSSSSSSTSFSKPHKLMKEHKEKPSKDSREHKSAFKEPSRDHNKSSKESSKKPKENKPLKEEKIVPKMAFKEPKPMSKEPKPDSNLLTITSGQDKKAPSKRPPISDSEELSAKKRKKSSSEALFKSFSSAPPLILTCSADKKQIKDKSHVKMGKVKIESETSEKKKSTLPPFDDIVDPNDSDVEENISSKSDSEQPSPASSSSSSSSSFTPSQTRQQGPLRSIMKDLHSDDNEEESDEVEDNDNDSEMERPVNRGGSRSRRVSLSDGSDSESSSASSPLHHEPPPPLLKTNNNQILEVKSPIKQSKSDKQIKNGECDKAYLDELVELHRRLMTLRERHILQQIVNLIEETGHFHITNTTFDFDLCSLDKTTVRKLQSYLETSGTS
FN deposition inh – inhibitors of fibronectin matrix deposition, primary screen, AH1F cells, Alexa488-fibronectin fluorescence, plate reader; AH1F fibroblasts, overnight; inhibition, % at 12.6 µM; 350,000 compounds, 0.086% hits;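 active means mean inhibition across replicates of 30% or more, regardless of how many single replicates reach that level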
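test system = AH1F fibroblasts assembling fluorescent fibronectin matrix | quantity = 10000 AH1F cells per well | buffer or medium = DMEM plus 2% serum, read in PBS | doses = single dose, pinned | incubation = 1 h cell attachment, overnight exposure to compound and label | detection = fluorescence at 485 nm excitation, 525 nm emission | read-out basis = inhibition from reduced deposited-fibronectin fluorescence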
A number is an active result; 0 = inactive; - = no result given.

SMILES	SIRT5 block	ERp5 inh	PDI turbidity	MLL AF4-AF9 inh	FN deposition inh
COc1ccc(CCN(Cc2cc3cc(C)ccc3[nH]c2=O)C(C)=O)cc1OC	0	0	0	0	0
CC(C)CC(NS(=O)(=O)c1ccc2[nH]c(=O)c(=O)[nH]c2c1)C(=O)O (stereo unspecified)	0	0	0	0	0
O=C(Nc1cc(S(=O)(=O)N2CCOCC2)ccc1N1CCOCC1)c1cc2c(s1)CCC2	16.6	0	0	0	0
COc1ccc(N2CCN(Cc3nc4c(c(=O)n(C)c(=O)n4C)n3Cc3cccc(C)c3)CC2)cc1	0	0	-	33	0
C[C@H]1CCCCO[C@@H](CN(C)Cc2ccc(C(F)(F)F)cc2)[C@@H](C)CN([C@@H](C)CO)C(=O)c2cc(NS(=O)(=O)c3ccccc3)ccc2O1	0	0	-	0	0
CC(NS(=O)(=O)c1ccc2[nH]c(=O)c(=O)[nH]c2c1)C(=O)O (stereo unspecified)	24.5	0	0	0	0
CC1CCC/C(=C\c2ccc(O)cc2)C1=O (stereo unspecified)	0	0	0	0	0
COc1ccc(C(=O)C2CCCN(Cc3cn[nH]c3-c3ccccc3)C2)cc1OC (stereo unspecified)	29	0	0	0	0
O=C(OCc1nnc(-c2ccc(Cl)cc2)o1)c1ccc(O)cc1	0	0	0	0	0
CN1CCN(CCCN2c3ccccc3Sc3ccc(S(=O)(=O)N(C)C)cc32)CC1	0	0	0	0	0
O=C1c2ccccc2C(=O)c2c(Nc3ccc(CCO)cc3)ccc(O)c21	0	0	0	50	0
COc1ccc2c3c(n(C)c2c1)[C@@H](CO)NCC31CCN(S(=O)(=O)c2cccc(C)c2)CC1	0	0	-	27.4	0
O=C(NC1CCCC1)N1CCCCN2[C@@H](CO)[C@@H](c3ccc(/C=C/c4ccccc4)cc3)[C@@H]2C1	0	0	-	28	-
CC(=O)Nc1cccc(NC(=O)c2ccc(C)c([N+](=O)[O-])c2)c1	17	0	0	0	-
COc1ccccc1CNC(=O)C1CCC(CNS(=O)(=O)c2ccc(F)cc2)CC1 (stereo unspecified)	21	0	0	0	0
Cc1ccc(S(=O)(=O)Nc2ccc3c(c2)CC(=O)N([C@H](C)CO)C[C@@H](C)[C@@H](CN(C)Cc2ccc(Cl)c(Cl)c2)O3)cc1	0	0	-	0	0
O=C(NCc1ccccc1)c1ccc(-c2cn[nH]c2)c2ccoc12	0	0	0	0	35
C[C@H]1CN([C@@H](C)CO)C(=O)c2c(c3ccccc3n2C)-c2ccccc2CO[C@H]1CN(C)Cc1ccccc1	19	0	-	0	0
O=C(Cc1ccc(NC(=O)C2CCCN(C(=O)C3CC3)C2)cc1)Nc1cccc(C(=O)N2CCCCC2)c1 (stereo unspecified)	0	32.1	0	0	0
COc1ccc(C(C)=NNc2ccc([N+](=O)[O-])cc2S(=O)(=O)Nc2ccccc2C(=O)O)c(OC)c1	15	0	0	0	0
O=C(COc1ccc(Br)cc1)Nc1nnc(-c2cccnc2)s1	0	0	-	0	0
Cc1ccc(NC(=S)NNc2ccc([N+](=O)[O-])cc2S(=O)(=O)Nc2ccccc2C(=O)O)cc1C	-	-	0	-	-
CN(c1cc2c(c3c1ccn3C)C1CCC2O1)C1CCCCC1 (stereo unspecified)	0	0	-	32	0
CCOC(=O)CCCCC(=O)c1[nH]c(=O)[nH]c1CSCCO	0	0	0	77	-
C[C@@H]1CCCCO[C@H](CN(C)CC2CCCCC2)[C@H](C)CN([C@H](C)CO)C(=O)c2cc(NC(=O)Nc3ccc(C(F)(F)F)cc3)ccc2O1	100	0	-	0	0
SMILES	SIRT5 block	ERp5 inh	PDI turbidity	MLL AF4-AF9 inh	FN deposition inh
Cc1cc(C=O)c(C)n1-c1cc(C(=O)O)cc(C(=O)O)c1	20	0	0	0	0
COc1cc(/C=C2\C(=N)N3N=C(S(C)(=O)=O)SC3=NC2=O)ccc1OCCOc1ccccc1C	33	0	0	0	0
CC(C)n1nc(C(=O)NNC(=O)c2ccncc2)c2ccccc2c1=O	0	0	0	0	0
CCCS(=O)(=O)N1CCN(C2Cc3ccccc3C2)CC1	17	0	0	0	0
Fc1ccc(COc2cccc3cccnc23)cc1	0	0	0	0	0
COc1ccc(N2CN=C3SCC(=O)N3C2)cc1	-	-	0	-	0
Cc1ccc(S(=O)(=O)N2CCN(C(=O)C(C)Cn3cncn3)CC2)cc1C (stereo unspecified)	0	0	0	0	0
Cc1cc(C)n2nc(C)c(-c3ccccc3)c2n1	0	0	0	0	0
CC(NC(=O)c1ccncc1)C(c1cccs1)N1CCOCC1 (stereo unspecified)	20	0	0	0	-
CCN1CCN(C2=C(NS(=O)(=O)c3ccc(C)cc3)C(=O)c3ccccc3C2=O)CC1	0	0	0	0	0
OCCN(CCO)CC(O)CN(c1ccccc1)c1ccccc1 (stereo unspecified)	0	0	0	0	0
C[C@@H]1CN([C@H](C)CO)C(=O)c2cccc(NC(=O)c3ccc(-c4nccs4)cc3)c2O[C@@H]1CN(C)Cc1ccc(C(F)(F)F)cc1	17	0	-	0	-
CC(=O)c1ccc(NC(=S)N2CCN(C(=S)Nc3ccc(C(C)=O)cc3)C(C)C2)cc1 (stereo unspecified)	0	0	0	0	0
CS(=O)(=O)c1ccc(C(=O)OCc2nnc(-c3ccc(Cl)cc3)o2)cc1[N+](=O)[O-]	-	-	89	-	-
COc1ccccc1-n1c(C)nnc1SCC(=O)NCc1ccccc1	-	-	0	-	0
Cc1ccc(S(=O)(=O)c2nc(-c3ccccc3)oc2N2CCCC2)cc1	0	0	0	0	0
CC(=O)Nc1ccc(C=NNc2ccc([N+](=O)[O-])cc2S(=O)(=O)Nc2ccccc2C(=O)O)cc1	26	0	0	0	0
Cc1coc2c(C)c3oc(=O)c(CCC(=O)N4CCC(C(=O)NCCCC(=O)O)(c5ccccc5)CC4)c(C)c3cc12	0	0	0	0	0

Bioassay records from PubChem.
